test system: Felis catus; assay: Control blood pressure in normotensive anesthetized cat at dose 10 mg/Kg iv

| SMILES | control BP [mmHg] |
| --- | --- |
| CCOC(=O)C(CNC(C)=O)c1cn(C(=O)OCC)c2ccc(OC)cc12 (stereo unspecified) | 195 |
| COc1ccc2[nH]cc(C(CN)C(=O)O)c2c1 (stereo unspecified) | 142 |
| COC(=O)C(CN(C)C)c1c[nH]c2ccc(OC)cc12.O=C(O)C(=O)O (stereo unspecified) | 167 |
| CCOC(=O)C(N)Cc1c[nH]c2ccc(O)cc12 (stereo unspecified) | 156 |
| CCOC(=O)C(C)(N)Cc1c[nH]c2ccc(O)cc12 (stereo unspecified) | 142 |
| NCC(C(=O)O)c1c[nH]c2ccc(F)cc12 (stereo unspecified) | 180 |
| NCC(C(=O)O)c1c[nH]c2cc(Cl)ccc12 (stereo unspecified) | 179 |
| CCCCCOC(=O)C(CN)c1c[nH]c2ccc(OC)cc12.Cl (stereo unspecified) | 148 |
| CCOC(=O)CC(c1nnn[nH]1)c1c[nH]c2cc(Cl)ccc12 (stereo unspecified) | 175 |
| COc1ccc2[nH]cc(C(CN)c3nnn[nH]3)c2c1 (stereo unspecified) | 167 |
| CCOC(=O)C(CN)c1c[nH]c2ccc(OC)cc12.Cl (stereo unspecified) | 160 |
| CCCOc1ccc2[nH]cc(C(CN)C(=O)OC)c2c1.Cl (stereo unspecified) | 150 |
| CCOC(=O)CC(c1nnn[nH]1)c1c[nH]c2ccc(OC)cc12 (stereo unspecified) | 136 |
| COC(=O)C(CN)c1c[nH]c2ccc(O)cc12.Cl (stereo unspecified) | 135 |
| COC(=O)C(CN)c1c[nH]c2ccc(F)cc12.Cl (stereo unspecified) | 133 |
| CCOC(=O)CC(c1nnn[nH]1)c1c[nH]c2cc(OC)c(OC)cc12 (stereo unspecified) | 164 |

test system: Rattus norvegicus; assay: Antihypertensive activity in renal hypertensive rats 4 hr after oral administration (10 mg/Kg); format: functional
Outline: (§1)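 Renal hypertensive rats (5 or 10 per group), 10 mg/kg given orally. Systolic pressure measured indirectly by tail occluding cuff with pulse sensor, once before dosing as control and again at 1, 2, 4, 6 and 8 h. Values are changes in mean systolic pressure from control (mmHg). Significance of control vs posttreatment assessed by Wilcoxon's signed rank test (p < 0.05).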

| SMILES | BP [mmHg] |
| --- | --- |
| COC(=O)C(c1c[nH]c2ccc(OC)cc12)C(C)N (stereo unspecified) | -3 |
| CCOC(=O)C(CNC(C)=O)c1cn(C(=O)OCC)c2ccc(OC)cc12 (stereo unspecified) | -21 |
| COc1ccc2[nH]cc(C(CN)C(=O)O)c2c1 (stereo unspecified) | 2 |
| COC(=O)C(CN(C)C)c1c[nH]c2ccc(OC)cc12.O=C(O)C(=O)O (stereo unspecified) | 1 |
| CCOC(=O)C(N)Cc1c[nH]c2ccc(O)cc12 (stereo unspecified) | 2 |
| CCOC(=O)C(C)(N)Cc1c[nH]c2ccc(O)cc12 (stereo unspecified) | 14 |
| COc1ccc2[nH]cc(C(CN)CO)c2c1.O=C(O)C(=O)O (stereo unspecified) | 4 |
| NCC(C(=O)O)c1c[nH]c2ccc(F)cc12 (stereo unspecified) | -27 |
| NCC(C(=O)O)c1c[nH]c2cc(Cl)ccc12 (stereo unspecified) | -6 |
| CCCCCOC(=O)C(CN)c1c[nH]c2ccc(OC)cc12.Cl (stereo unspecified) | -3 |
| CCOC(=O)CC(c1nnn[nH]1)c1c[nH]c2cc(Cl)ccc12 (stereo unspecified) | -4 |
| COc1ccc2[nH]cc(C(CN)c3nnn[nH]3)c2c1 (stereo unspecified) | -2 |
| CCOC(=O)C(CN)c1c[nH]c2ccc(OC)cc12.Cl (stereo unspecified) | 4 |
| CCCOc1ccc2[nH]cc(C(CN)C(=O)OC)c2c1.Cl (stereo unspecified) | 8 |
| CCOC(=O)CC(c1nnn[nH]1)c1c[nH]c2ccc(OC)cc12 (stereo unspecified) | -25 |
| COC(=O)C(CN)c1c[nH]c2ccc(O)cc12.Cl (stereo unspecified) | 4 |
| COC(=O)C(CN)c1c[nH]c2ccc(F)cc12.Cl (stereo unspecified) | -9 |
| CCOC(=O)CC(c1nnn[nH]1)c1c[nH]c2cc(OC)c(OC)cc12 (stereo unspecified) | -20 |

test system: Rattus norvegicus; assay: Antihypertensive activity in renal hypertensive rats 2 hr after oral administration (10 mg/Kg); format: functional
Outline: as §1

| SMILES | BP [mmHg] |
| --- | --- |
| COC(=O)C(c1c[nH]c2ccc(OC)cc12)C(C)N (stereo unspecified) | -3 |
| CCOC(=O)C(CNC(C)=O)c1cn(C(=O)OCC)c2ccc(OC)cc12 (stereo unspecified) | -12 |
| COc1ccc2[nH]cc(C(CN)C(=O)O)c2c1 (stereo unspecified) | -10 |
| COC(=O)C(CN(C)C)c1c[nH]c2ccc(OC)cc12.O=C(O)C(=O)O (stereo unspecified) | -2 |
| CCOC(=O)C(N)Cc1c[nH]c2ccc(O)cc12 (stereo unspecified) | -5 |
| CCOC(=O)C(C)(N)Cc1c[nH]c2ccc(O)cc12 (stereo unspecified) | -7 |
| COc1ccc2[nH]cc(C(CN)CO)c2c1.O=C(O)C(=O)O (stereo unspecified) | -15 |
| NCC(C(=O)O)c1c[nH]c2ccc(F)cc12 (stereo unspecified) | -26 |
| NCC(C(=O)O)c1c[nH]c2cc(Cl)ccc12 (stereo unspecified) | -5 |
| CCCCCOC(=O)C(CN)c1c[nH]c2ccc(OC)cc12.Cl (stereo unspecified) | -11 |
| CCOC(=O)CC(c1nnn[nH]1)c1c[nH]c2cc(Cl)ccc12 (stereo unspecified) | 2 |
| COc1ccc2[nH]cc(C(CN)c3nnn[nH]3)c2c1 (stereo unspecified) | 5 |
| CCOC(=O)C(CN)c1c[nH]c2ccc(OC)cc12.Cl (stereo unspecified) | -4 |
| CCCOc1ccc2[nH]cc(C(CN)C(=O)OC)c2c1.Cl (stereo unspecified) | 6 |
| CCOC(=O)CC(c1nnn[nH]1)c1c[nH]c2ccc(OC)cc12 (stereo unspecified) | -21 |
| COC(=O)C(CN)c1c[nH]c2ccc(O)cc12.Cl (stereo unspecified) | 1 |
| COC(=O)C(CN)c1c[nH]c2ccc(F)cc12.Cl (stereo unspecified) | -18 |
| CCOC(=O)CC(c1nnn[nH]1)c1c[nH]c2cc(OC)c(OC)cc12 (stereo unspecified) | -15 |

test system: Rattus norvegicus; assay: Antihypertensive activity in renal hypertensive rats 8 hr after oral administration (10 mg/Kg); format: functional
Outline: as §1

| SMILES | BP [mmHg] |
| --- | --- |
| COC(=O)C(c1c[nH]c2ccc(OC)cc12)C(C)N (stereo unspecified) | 2 |
| CCOC(=O)C(CNC(C)=O)c1cn(C(=O)OCC)c2ccc(OC)cc12 (stereo unspecified) | -14 |
| COc1ccc2[nH]cc(C(CN)C(=O)O)c2c1 (stereo unspecified) | -2 |
| COC(=O)C(CN(C)C)c1c[nH]c2ccc(OC)cc12.O=C(O)C(=O)O (stereo unspecified) | 13 |
| CCOC(=O)C(N)Cc1c[nH]c2ccc(O)cc12 (stereo unspecified) | 1 |
| CCOC(=O)C(C)(N)Cc1c[nH]c2ccc(O)cc12 (stereo unspecified) | 6 |
| COc1ccc2[nH]cc(C(CN)CO)c2c1.O=C(O)C(=O)O (stereo unspecified) | 0 |
| NCC(C(=O)O)c1c[nH]c2ccc(F)cc12 (stereo unspecified) | 0 |
| NCC(C(=O)O)c1c[nH]c2cc(Cl)ccc12 (stereo unspecified) | -9 |
| CCCCCOC(=O)C(CN)c1c[nH]c2ccc(OC)cc12.Cl (stereo unspecified) | -4 |
| CCOC(=O)CC(c1nnn[nH]1)c1c[nH]c2cc(Cl)ccc12 (stereo unspecified) | -11 |
| COc1ccc2[nH]cc(C(CN)c3nnn[nH]3)c2c1 (stereo unspecified) | 13 |
| CCOC(=O)C(CN)c1c[nH]c2ccc(OC)cc12.Cl (stereo unspecified) | -3 |
| CCCOc1ccc2[nH]cc(C(CN)C(=O)OC)c2c1.Cl (stereo unspecified) | 5 |
| CCOC(=O)CC(c1nnn[nH]1)c1c[nH]c2ccc(OC)cc12 (stereo unspecified) | -11 |
| COC(=O)C(CN)c1c[nH]c2ccc(O)cc12.Cl (stereo unspecified) | 7 |
| COC(=O)C(CN)c1c[nH]c2ccc(F)cc12.Cl (stereo unspecified) | 1 |
| CCOC(=O)CC(c1nnn[nH]1)c1c[nH]c2cc(OC)c(OC)cc12 (stereo unspecified) | -14 |

test system: Rattus norvegicus; assay: Antihypertensive activity in renal hypertensive rats 1 hr after oral administration (10 mg/Kg); format: functional
Outline: as §1

| SMILES | BP [mmHg] |
| --- | --- |
| COC(=O)C(c1c[nH]c2ccc(OC)cc12)C(C)N (stereo unspecified) | -6 |
| CCOC(=O)C(CNC(C)=O)c1cn(C(=O)OCC)c2ccc(OC)cc12 (stereo unspecified) | -15 |
| COc1ccc2[nH]cc(C(CN)C(=O)O)c2c1 (stereo unspecified) | -1 |
| COC(=O)C(CN(C)C)c1c[nH]c2ccc(OC)cc12.O=C(O)C(=O)O (stereo unspecified) | -9 |
| CCOC(=O)C(N)Cc1c[nH]c2ccc(O)cc12 (stereo unspecified) | -14 |
| CCOC(=O)C(C)(N)Cc1c[nH]c2ccc(O)cc12 (stereo unspecified) | -2 |
| COc1ccc2[nH]cc(C(CN)CO)c2c1.O=C(O)C(=O)O (stereo unspecified) | -13 |
| NCC(C(=O)O)c1c[nH]c2ccc(F)cc12 (stereo unspecified) | -19 |
| NCC(C(=O)O)c1c[nH]c2cc(Cl)ccc12 (stereo unspecified) | -4 |
| CCCCCOC(=O)C(CN)c1c[nH]c2ccc(OC)cc12.Cl (stereo unspecified) | -7 |
| CCOC(=O)CC(c1nnn[nH]1)c1c[nH]c2cc(Cl)ccc12 (stereo unspecified) | -5 |
| COc1ccc2[nH]cc(C(CN)c3nnn[nH]3)c2c1 (stereo unspecified) | -2 |
| CCOC(=O)C(CN)c1c[nH]c2ccc(OC)cc12.Cl (stereo unspecified) | -5 |
| CCCOc1ccc2[nH]cc(C(CN)C(=O)OC)c2c1.Cl (stereo unspecified) | -6 |
| CCOC(=O)CC(c1nnn[nH]1)c1c[nH]c2ccc(OC)cc12 (stereo unspecified) | -16 |
| COC(=O)C(CN)c1c[nH]c2ccc(O)cc12.Cl (stereo unspecified) | 7 |
| COC(=O)C(CN)c1c[nH]c2ccc(F)cc12.Cl (stereo unspecified) | -28 |
| CCOC(=O)CC(c1nnn[nH]1)c1c[nH]c2cc(OC)c(OC)cc12 (stereo unspecified) | -11 |

test system: Rattus norvegicus; assay: Antihypertensive activity in renal hypertensive rats 6 hr after oral administration (10 mg/Kg); format: functional
Outline: as §1

| SMILES | BP [mmHg] |
| --- | --- |
| COC(=O)C(c1c[nH]c2ccc(OC)cc12)C(C)N (stereo unspecified) | 3 |
| CCOC(=O)C(CNC(C)=O)c1cn(C(=O)OCC)c2ccc(OC)cc12 (stereo unspecified) | -20 |
| COc1ccc2[nH]cc(C(CN)C(=O)O)c2c1 (stereo unspecified) | -6 |
| COC(=O)C(CN(C)C)c1c[nH]c2ccc(OC)cc12.O=C(O)C(=O)O (stereo unspecified) | 14 |
| CCOC(=O)C(N)Cc1c[nH]c2ccc(O)cc12 (stereo unspecified) | 2 |
| CCOC(=O)C(C)(N)Cc1c[nH]c2ccc(O)cc12 (stereo unspecified) | 22 |
| COc1ccc2[nH]cc(C(CN)CO)c2c1.O=C(O)C(=O)O (stereo unspecified) | -8 |
| NCC(C(=O)O)c1c[nH]c2ccc(F)cc12 (stereo unspecified) | -15 |
| NCC(C(=O)O)c1c[nH]c2cc(Cl)ccc12 (stereo unspecified) | -14 |
| CCCCCOC(=O)C(CN)c1c[nH]c2ccc(OC)cc12.Cl (stereo unspecified) | -11 |
| CCOC(=O)CC(c1nnn[nH]1)c1c[nH]c2cc(Cl)ccc12 (stereo unspecified) | -17 |
| COc1ccc2[nH]cc(C(CN)c3nnn[nH]3)c2c1 (stereo unspecified) | 3 |
| CCOC(=O)C(CN)c1c[nH]c2ccc(OC)cc12.Cl (stereo unspecified) | -2 |
| CCCOc1ccc2[nH]cc(C(CN)C(=O)OC)c2c1.Cl (stereo unspecified) | 9 |
| CCOC(=O)CC(c1nnn[nH]1)c1c[nH]c2ccc(OC)cc12 (stereo unspecified) | -16 |
| COC(=O)C(CN)c1c[nH]c2ccc(O)cc12.Cl (stereo unspecified) | 0 |
| COC(=O)C(CN)c1c[nH]c2ccc(F)cc12.Cl (stereo unspecified) | -4 |
| CCOC(=O)CC(c1nnn[nH]1)c1c[nH]c2cc(OC)c(OC)cc12 (stereo unspecified) | -25 |

test system: Felis catus; assay: Change in blood pressure in normotensive anesthetized cat.; format: functional
Outline: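 Normotensive cats of either sex (2-4 kg) anesthetized with α-chloralose (80 mg/kg iv). Trachea, femoral artery and jugular vein cannulated. Compound given iv at 10 mg/kg, with 1 mg/kg iv used in one case. Mean blood pressure recorded by pressure transducer before and 30 min after dosing, reported as decrease in mmHg.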

| SMILES | BP [mmHg] |
| --- | --- |
| CCOC(=O)C(CNC(C)=O)c1cn(C(=O)OCC)c2ccc(OC)cc12 (stereo unspecified) | 0 |
| COc1ccc2[nH]cc(C(CN)C(=O)O)c2c1 (stereo unspecified) | -5 |
| COC(=O)C(CN(C)C)c1c[nH]c2ccc(OC)cc12.O=C(O)C(=O)O (stereo unspecified) | -35 |
| CCOC(=O)C(N)Cc1c[nH]c2ccc(O)cc12 (stereo unspecified) | -24 |
| CCOC(=O)C(C)(N)Cc1c[nH]c2ccc(O)cc12 (stereo unspecified) | 9 |
| NCC(C(=O)O)c1c[nH]c2ccc(F)cc12 (stereo unspecified) | -25 |
| NCC(C(=O)O)c1c[nH]c2cc(Cl)ccc12 (stereo unspecified) | -2 |
| CCCCCOC(=O)C(CN)c1c[nH]c2ccc(OC)cc12.Cl (stereo unspecified) | 2 |
| CCOC(=O)CC(c1nnn[nH]1)c1c[nH]c2cc(Cl)ccc12 (stereo unspecified) | -20 |
| COc1ccc2[nH]cc(C(CN)c3nnn[nH]3)c2c1 (stereo unspecified) | -4 |
| CCOC(=O)C(CN)c1c[nH]c2ccc(OC)cc12.Cl (stereo unspecified) | 0 |
| CCOC(=O)CC(c1nnn[nH]1)c1c[nH]c2ccc(OC)cc12 (stereo unspecified) | -11 |
| COC(=O)C(CN)c1c[nH]c2ccc(O)cc12.Cl (stereo unspecified) | -85 |
| COC(=O)C(CN)c1c[nH]c2ccc(F)cc12.Cl (stereo unspecified) | -30 |
| CCOC(=O)CC(c1nnn[nH]1)c1c[nH]c2cc(OC)c(OC)cc12 (stereo unspecified) | -6 |

From ChEMBL document CHEMBL1122079, “Tryptophan analogues. 1. Synthesis and antihypertensive activity of positional isomers” (1982)
